{"source": "ChEMBL document CHEMBL1124306", "about": "“New \"ofloxacin\" type antibacterial agents. Incorporation of the spiro cyclopropyl group at N-1” (J Med Chem, 1988)", "format_in_all_cases": "functional", "key": {"Escherichia coli [1]": {"system": "Escherichia coli", "assay": "Inhibition of growth of Escherichia coli H560"}, "Escherichia coli [2]": {"system": "Escherichia coli", "assay": "Inhibition of growth of Escherichia coli vogel"}, "Enterobacter cloacae": {"system": "Enterobacter cloacae", "assay": "Inhibition of growth of Entero. cloacae"}, "Klebsiella pneumoniae": {"system": "Klebsiella pneumoniae", "assay": "Inhibition of growth of Klebsiella pneumonia"}, "Mus musculus [3]": {"system": "Mus musculus", "assay": "In vivo protective dose (PD50) in mice against Escherichia coli Vogel when administered perorally", "conditions": "po, read-out: PD50"}, "Mus musculus [4]": {"system": "Mus musculus", "assay": "In vivo protective dose (PD50) in mice against Escherichia coli Vogel when administered subcutaneously", "conditions": "sc, read-out: PD50"}, "Pseudomonas aeruginosa": {"system": "Pseudomonas aeruginosa", "assay": "Inhibition of growth of Pseudomonas aeruginosa"}, "Providencia rettgeri": {"system": "Providencia rettgeri", "assay": "Inhibition of growth of Proteus rettgeri"}, "Staphylococcus aureus [5]": {"system": "Staphylococcus aureus", "assay": "Inhibition of growth of Staphylococcus aureus (resistant)"}, "Staphylococcus aureus [6]": {"system": "Staphylococcus aureus", "assay": "Inhibition of growth of Staphylococcus aureus (sensitive)"}, "Streptococcus pneumoniae": {"system": "Streptococcus pneumoniae", "assay": "Inhibition of growth of Streptococcus pneumonia"}, "Streptococcus pyogenes": {"system": "Streptococcus pyogenes", "assay": "Inhibition of growth of Streptococcus pyogenes"}, "Enterococcus faecalis": {"system": "Enterococcus faecalis", "assay": "Inhibition of growth of Streptococcus faecalis"}, "Escherichia coli [7]": {"system": "Escherichia coli", "assay": "Minimum concentration of the drug needed to produce linear DNA at an intensity relative to oxolinic acid(at 10 ug/mL)", "conditions": "read-out: I50", "method_in_brief": "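DNA gyrase from Escherichia coli H560, assayed by a previously published procedure. The end point is the lowest drug concentration giving linear DNA at an intensity matching the oxolinic acid reference at 10 μg/mL.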"}}, "data": [{"molecule": "CCNCC1CCN(c2c(F)cc3c(=O)c(C(=O)O)cn4c3c2OCC4C)C1", "note": "(stereo unspecified)", "values": [{"measurement": "MIC", "setting": "Escherichia coli [1]", "value": 0.05, "unit": "µg/mL"}, {"measurement": "MIC", "setting": "Escherichia coli [2]", "value": 0.1, "unit": "µg/mL"}, {"measurement": "MIC", "setting": "Enterobacter cloacae", "value": 0.2, "unit": "µg/mL"}, {"measurement": "MIC", "setting": "Klebsiella pneumoniae", "value": 0.4, "unit": "µg/mL"}, {"measurement": "ED50", "setting": "Mus musculus [3]", "value": "> 100", "unit": "mg/kg"}, {"measurement": "ED50", "setting": "Mus musculus [4]", "value": 11, "unit": "mg/kg"}, {"measurement": "MIC", "setting": "Pseudomonas aeruginosa", "value": 0.8, "unit": "µg/mL"}, {"measurement": "MIC", "setting": "Providencia rettgeri", "value": 0.4, "unit": "µg/mL"}, {"measurement": "MIC", "setting": "Staphylococcus aureus [5]", "value": 0.2, "unit": "µg/mL"}, {"measurement": "MIC", "setting": "Staphylococcus aureus [6]", "value": 0.006, "unit": "µg/mL"}, {"measurement": "MIC", "setting": "Streptococcus pneumoniae", "value": 0.025, "unit": "µg/mL"}, {"measurement": "MIC", "setting": "Streptococcus pyogenes", "value": 0.006, "unit": "µg/mL"}, {"measurement": "MIC", "setting": "Enterococcus faecalis", "value": 0.05, "unit": "µg/mL"}]}, {"molecule": "CC1COc2c(N3CCC(CN(C)C)C3)c(F)cc3c(=O)c(C(=O)O)cn1c23", "note": "(stereo unspecified)", "values": [{"measurement": "MIC", "setting": "Escherichia coli [1]", "value": 0.2, "unit": "µg/mL"}, {"measurement": "IC50", "setting": "Escherichia coli [7]", "value": 3, "unit": "µg/mL"}, {"measurement": "MIC", "setting": "Escherichia coli [2]", "value": 0.2, "unit": "µg/mL"}, {"measurement": "MIC", "setting": "Enterobacter cloacae", "value": 0.4, "unit": "µg/mL"}, {"measurement": "MIC", "setting": "Klebsiella pneumoniae", "value": 0.4, "unit": "µg/mL"}, {"measurement": "ED50", "setting": "Mus musculus [3]", "value": 6.2, "unit": "mg/kg"}, {"measurement": "ED50", "setting": "Mus musculus [4]", "value": 2.6, "unit": "mg/kg"}, {"measurement": "MIC", "setting": "Pseudomonas aeruginosa", "value": 3.1, "unit": "µg/mL"}, {"measurement": "MIC", "setting": "Providencia rettgeri", "value": 0.8, "unit": "µg/mL"}, {"measurement": "MIC", "setting": "Staphylococcus aureus [5]", "value": 0.2, "unit": "µg/mL"}, {"measurement": "MIC", "setting": "Staphylococcus aureus [6]", "value": 0.05, "unit": "µg/mL"}, {"measurement": "MIC", "setting": "Streptococcus pneumoniae", "value": 0.05, "unit": "µg/mL"}, {"measurement": "MIC", "setting": "Streptococcus pyogenes", "value": 0.05, "unit": "µg/mL"}, {"measurement": "MIC", "setting": "Enterococcus faecalis", "value": 0.4, "unit": "µg/mL"}]}, {"molecule": "CN(C)CC1CCN(c2c(F)cc3c(=O)c(C(=O)O)cn4c3c2OCC42CC2)C1", "note": "(stereo unspecified)", "values": [{"measurement": "MIC", "setting": "Escherichia coli [1]", "value": 0.8, "unit": "µg/mL"}, {"measurement": "IC50", "setting": "Escherichia coli [7]", "value": 11.2, "unit": "µg/mL"}, {"measurement": "MIC", "setting": "Escherichia coli [2]", "value": 0.4, "unit": "µg/mL"}, {"measurement": "MIC", "setting": "Enterobacter cloacae", "value": 0.8, "unit": "µg/mL"}, {"measurement": "MIC", "setting": "Klebsiella pneumoniae", "value": 0.8, "unit": "µg/mL"}, {"measurement": "ED50", "setting": "Mus musculus [3]", "value": 16, "unit": "mg/kg"}, {"measurement": "ED50", "setting": "Mus musculus [4]", "value": 6.3, "unit": "mg/kg"}, {"measurement": "MIC", "setting": "Pseudomonas aeruginosa", "value": 6.3, "unit": "µg/mL"}, {"measurement": "MIC", "setting": "Providencia rettgeri", "value": 3.1, "unit": "µg/mL"}, {"measurement": "MIC", "setting": "Staphylococcus aureus [5]", "value": 0.8, "unit": "µg/mL"}, {"measurement": "MIC", "setting": "Staphylococcus aureus [6]", "value": 0.2, "unit": "µg/mL"}, {"measurement": "MIC", "setting": "Streptococcus pneumoniae", "value": 0.4, "unit": "µg/mL"}, {"measurement": "MIC", "setting": "Streptococcus pyogenes", "value": 0.4, "unit": "µg/mL"}, {"measurement": "MIC", "setting": "Enterococcus faecalis", "value": 0.8, "unit": "µg/mL"}]}, {"molecule": "O=C(O)c1cn2c3c(c(N4CCNCC4)c(F)cc3c1=O)OCC21CC1", "values": [{"measurement": "MIC", "setting": "Escherichia coli [1]", "value": 0.4, "unit": "µg/mL"}, {"measurement": "IC50", "setting": "Escherichia coli [7]", "value": 11.2, "unit": "µg/mL"}, {"measurement": "MIC", "setting": "Escherichia coli [2]", "value": 0.8, "unit": "µg/mL"}, {"measurement": "MIC", "setting": "Enterobacter cloacae", "value": 0.4, "unit": "µg/mL"}, {"measurement": "MIC", "setting": "Klebsiella pneumoniae", "value": 0.8, "unit": "µg/mL"}, {"measurement": "MIC", "setting": "Pseudomonas aeruginosa", "value": 0.8, "unit": "µg/mL"}, {"measurement": "MIC", "setting": "Providencia rettgeri", "value": 1.6, "unit": "µg/mL"}, {"measurement": "MIC", "setting": "Staphylococcus aureus [5]", "value": 6.3, "unit": "µg/mL"}, {"measurement": "MIC", "setting": "Staphylococcus aureus [6]", "value": 1.6, "unit": "µg/mL"}, {"measurement": "MIC", "setting": "Streptococcus pneumoniae", "value": 12.5, "unit": "µg/mL"}, {"measurement": "MIC", "setting": "Streptococcus pyogenes", "value": 12.5, "unit": "µg/mL"}, {"measurement": "MIC", "setting": "Enterococcus faecalis", "value": 6.3, "unit": "µg/mL"}]}, {"molecule": "CCNCC1CCN(c2c(F)cc3c(=O)c(C(=O)O)cn4c3c2OCC42CC2)C1", "note": "(stereo unspecified)", "values": [{"measurement": "MIC", "setting": "Escherichia coli [1]", "value": 1.6, "unit": "µg/mL"}, {"measurement": "IC50", "setting": "Escherichia coli [7]", "value": 5.5, "unit": "µg/mL"}, {"measurement": "MIC", "setting": "Escherichia coli [2]", "value": 0.8, "unit": "µg/mL"}, {"measurement": "MIC", "setting": "Enterobacter cloacae", "value": 0.8, "unit": "µg/mL"}, {"measurement": "MIC", "setting": "Klebsiella pneumoniae", "value": 3.1, "unit": "µg/mL"}, {"measurement": "MIC", "setting": "Pseudomonas aeruginosa", "value": 6.3, "unit": "µg/mL"}, {"measurement": "MIC", "setting": "Providencia rettgeri", "value": 3.1, "unit": "µg/mL"}, {"measurement": "MIC", "setting": "Staphylococcus aureus [5]", "value": 1.6, "unit": "µg/mL"}, {"measurement": "MIC", "setting": "Staphylococcus aureus [6]", "value": 0.1, "unit": "µg/mL"}, {"measurement": "MIC", "setting": "Streptococcus pneumoniae", "value": 0.05, "unit": "µg/mL"}, {"measurement": "MIC", "setting": "Streptococcus pyogenes", "value": 0.05, "unit": "µg/mL"}, {"measurement": "MIC", "setting": "Enterococcus faecalis", "value": 0.8, "unit": "µg/mL"}]}, {"molecule": "CC1COc2c(N3CCNCC3)c(F)cc3c(=O)c(C(=O)O)cn1c23", "note": "(stereo unspecified) [DESMETHYL-OFLOXACIN]", "values": [{"measurement": "MIC", "setting": "Escherichia coli [1]", "value": 0.1, "unit": "µg/mL"}, {"measurement": "IC50", "setting": "Escherichia coli [7]", "value": 3, "unit": "µg/mL"}, {"measurement": "MIC", "setting": "Escherichia coli [2]", "value": 0.2, "unit": "µg/mL"}, {"measurement": "MIC", "setting": "Enterobacter cloacae", "value": 0.1, "unit": "µg/mL"}, {"measurement": "MIC", "setting": "Klebsiella pneumoniae", "value": 0.2, "unit": "µg/mL"}, {"measurement": "MIC", "setting": "Pseudomonas aeruginosa", "value": 1.6, "unit": "µg/mL"}, {"measurement": "MIC", "setting": "Providencia rettgeri", "value": 0.4, "unit": "µg/mL"}, {"measurement": "MIC", "setting": "Staphylococcus aureus [5]", "value": 3.1, "unit": "µg/mL"}, {"measurement": "MIC", "setting": "Staphylococcus aureus [6]", "value": 0.4, "unit": "µg/mL"}, {"measurement": "MIC", "setting": "Streptococcus pneumoniae", "value": 3.1, "unit": "µg/mL"}, {"measurement": "MIC", "setting": "Streptococcus pyogenes", "value": 0.4, "unit": "µg/mL"}, {"measurement": "MIC", "setting": "Enterococcus faecalis", "value": 6.3, "unit": "µg/mL"}]}, {"molecule": "CC1COc2c(N3CCN(C)CC3)c(F)cc3c(=O)c(C(=O)O)cn1c23", "note": "(stereo unspecified) [OFLOXACIN]", "values": [{"measurement": "MIC", "setting": "Escherichia coli [1]", "value": 0.05, "unit": "µg/mL"}, {"measurement": "IC50", "setting": "Escherichia coli [7]", "value": 2.25, "unit": "µg/mL"}, {"measurement": "MIC", "setting": "Escherichia coli [2]", "value": 0.1, "unit": "µg/mL"}, {"measurement": "MIC", "setting": "Enterobacter cloacae", "value": 0.1, "unit": "µg/mL"}, {"measurement": "MIC", "setting": "Klebsiella pneumoniae", "value": 0.1, "unit": "µg/mL"}, {"measurement": "ED50", "setting": "Mus musculus [3]", "value": 2, "unit": "mg/kg"}, {"measurement": "ED50", "setting": "Mus musculus [4]", "value": 0.8, "unit": "mg/kg"}, {"measurement": "MIC", "setting": "Pseudomonas aeruginosa", "value": 0.4, "unit": "µg/mL"}, {"measurement": "MIC", "setting": "Providencia rettgeri", "value": 0.2, "unit": "µg/mL"}, {"measurement": "MIC", "setting": "Staphylococcus aureus [5]", "value": 0.4, "unit": "µg/mL"}, {"measurement": "MIC", "setting": "Staphylococcus aureus [6]", "value": 0.1, "unit": "µg/mL"}, {"measurement": "MIC", "setting": "Streptococcus pneumoniae", "value": 0.8, "unit": "µg/mL"}, {"measurement": "MIC", "setting": "Streptococcus pyogenes", "value": 0.8, "unit": "µg/mL"}, {"measurement": "MIC", "setting": "Enterococcus faecalis", "value": 0.8, "unit": "µg/mL"}]}]}
